In ChEMBL document CHEMBL2203175, “Discovery and optimization of sulfonyl acrylonitriles as selective, covalent inhibitors of protein phosphatase methylesterase-1” (J Med Chem, 2011):
Active and inactive are the calls of the source. No cut-off for these calls is given here.

How the values were obtained:
[1] = molecular target: T1, Protein phosphatase methylesterase 1 (Homo sapiens) (UniProt Q9Y570); assay: Inhibition of PME1 overexpressed in HEK293T cells assessed as increase in methylated PP2A level at 20 uM after 1 hr by Western blot analysis; assay type: cell-based; conditions: HEK-293T
T1 sequence (whole entry): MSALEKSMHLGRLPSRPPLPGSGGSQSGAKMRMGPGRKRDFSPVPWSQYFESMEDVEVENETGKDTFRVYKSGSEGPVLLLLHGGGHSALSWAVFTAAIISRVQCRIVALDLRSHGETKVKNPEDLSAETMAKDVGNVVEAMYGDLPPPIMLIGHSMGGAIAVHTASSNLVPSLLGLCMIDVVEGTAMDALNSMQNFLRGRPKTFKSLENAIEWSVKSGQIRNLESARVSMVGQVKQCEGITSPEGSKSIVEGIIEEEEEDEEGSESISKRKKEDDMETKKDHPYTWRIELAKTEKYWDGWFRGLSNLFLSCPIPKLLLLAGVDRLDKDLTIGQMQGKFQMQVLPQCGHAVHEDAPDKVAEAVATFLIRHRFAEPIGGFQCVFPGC
Method in brief: (§1)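 HEK 293T cells, either stably overexpressing PME-1 or untransfected, treated in medium for 1 h at 37 °C. Total cell extract (2 mg/mL) run on reducing SDS-PAGE (10%) and blotted with demethylated-specific (4b7), methylated-specific (2A10) and total PP2A antibodies, imaged by infrared fluorescence. Mean ± SEM, n = 3, compared against DMSO-treated cells.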

[2] = molecular target: T1, Protein phosphatase methylesterase 1 (Homo sapiens); assay: Inhibition of PME1 overexpressed in HEK293T cells assessed as reduction in demethylated PP2A level at 20 uM after 1 hr by Western blot analysis relative to control; assay type: cell-based; conditions: HEK-293T; method in brief: as §1
[3] = test system: HEK-293T; assay: Effect on sulfonate ester-Rh labeled soluble proteome in HEK293T cells at 100 uM incubated for 1 hr before proteome labeling measured after 1 hr relative to control; assay type: cell-based; conditions: Homo sapiens
Method in brief: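 HEK 293T cells (DMEM, 10% FBS, 37 °C, 5% CO2) given compound in medium for 1 h at 37 °C, washed, scraped, sonicated in PBS pH 7.5. Soluble fraction diluted to 1 mg/mL protein in PBS, labeled with CA-rhodamine or SE-rhodamine (5 μM, 1 h, 25 °C), run on reducing SDS-PAGE (10%), and band intensities read by in-gel fluorescence against DMSO-treated samples.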

[4] = molecular target: Calcium-independent phospholipase A2-gamma (Homo sapiens) (UniProt Q9NP80); assay: Inhibition of PNPLA8 binding to FP-biotin in [12C][14N]-lysine, arginine and [13C6][15N2]-lysine, arginine labeled HEK293T cells at 20 uM after 1 hr by isotopic activity-based protein profiling-MudPIT assay; assay type: cell-based; conditions: HEK-293T
Method in brief: (§2)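 SILAC HEK 293T: light cells (12C14N-Lys/Arg) treated with compound, heavy cells (13C6 15N2-Lys/Arg) with DMSO, 1 h at 37 °C. Proteomes were mixed 1:1 (0.5 mg each) and labeled with FP-biotin (5 μM, 1 h, 25 °C), then streptavidin-enriched, digested on bead with trypsin, and run by MudPIT. Light/heavy ratios were normalized to a DMSO/DMSO control. Only SHs with ≥2 quantifiable peptides were kept; mean ± SEM across peptides.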

[5] = molecular target: Lysosomal protective protein (Homo sapiens) (UniProt P10619); assay: Inhibition of CTSA binding to FP-biotin in [12C][14N]-lysine, arginine and [13C6][15N2]-lysine, arginine labeled HEK293T cells at 20 uM after 1 hr by isotopic activity-based protein profiling-MudPIT assay; assay type: cell-based; conditions: HEK-293T; method in brief: as §2
[6] = molecular target: Phosphatidylserine lipase ABHD16A (Homo sapiens) (UniProt O95870); assay: Inhibition of BAT5 binding to FP-biotin in [12C][14N]-lysine, arginine and [13C6][15N2]-lysine, arginine labeled HEK293T cells at 20 uM after 1 hr by isotopic activity-based protein profiling-MudPIT assay; assay type: cell-based; conditions: HEK-293T; method in brief: as §2
[7] = molecular target: Platelet-activating factor acetylhydrolase IB subunit alpha1 (Homo sapiens) (UniProt Q15102); assay: Inhibition of PAFAH1B3 binding to FP-biotin in [12C][14N]-lysine, arginine and [13C6][15N2]-lysine, arginine labeled HEK293T cells at 20 uM after 1 hr by isotopic activity-based protein profiling-MudPIT assay; assay type: cell-based; conditions: HEK-293T; method in brief: as §2
[8] = molecular target: Retinoid-inducible serine carboxypeptidase (Homo sapiens) (UniProt Q9HB40); assay: Inhibition of SCPEP1 binding to FP-biotin in [12C][14N]-lysine, arginine and [13C6][15N2]-lysine, arginine labeled HEK293T cells at 20 uM after 1 hr by isotopic activity-based protein profiling-MudPIT assay; assay type: cell-based; conditions: HEK-293T; method in brief: as §2
[9] = molecular target: Platelet-activating factor acetylhydrolase IB subunit alpha2 (Homo sapiens) (UniProt P68402); assay: Inhibition of PAFAH1B2 binding to FP-biotin in [12C][14N]-lysine, arginine and [13C6][15N2]-lysine, arginine labeled HEK293T cells at 20 uM after 1 hr by isotopic activity-based protein profiling-MudPIT assay; assay type: cell-based; conditions: HEK-293T; method in brief: as §2
[10] = molecular target: Lysosomal Pro-X carboxypeptidase (Homo sapiens) (UniProt P42785); assay: Inhibition of PRCP binding to FP-biotin in[12C][14N]-lysine, arginine and [13C6][15N2]-lysine, arginine labeled HEK293T cells at 20 uM after 1 hr by isotopic activity-based protein profiling-MudPIT assay; assay type: cell-based; conditions: HEK-293T; method in brief: as §2
[11] = molecular target: Prolyl endopeptidase (Homo sapiens) (UniProt P48147); assay: Inhibition of PREP binding to FP-biotin in [12C][14N]-lysine, arginine and [13C6][15N2]-lysine, arginine labeled HEK293T cells at 20 uM after 1 hr by isotopic activity-based protein profiling-MudPIT assay; assay type: cell-based; conditions: HEK-293T; method in brief: as §2
[12] = molecular target: Acyl-protein thioesterase 1 (Homo sapiens) (UniProt O75608); assay: Inhibition of LYPLA1 binding to FP-biotin in [12C][14N]-lysine, arginine and [13C6][15N2]-lysine, arginine labeled HEK293T cells at 20 uM after 1 hr by isotopic activity-based protein profiling-MudPIT assay; assay type: cell-based; conditions: HEK-293T; method in brief: as §2
[13] = molecular target: Acyl-coenzyme A thioesterase 2, mitochondrial (Homo sapiens) (UniProt P49753); assay: Inhibition of ACOT2 binding to FP-biotin in [12C][14N]-lysine, arginine and [13C6][15N2]-lysine, arginine labeled HEK293T cells at 20 uM after 1 hr by isotopic activity-based protein profiling-MudPIT assay; assay type: cell-based; conditions: HEK-293T; method in brief: as §2
[14] = molecular target: Acyl-coenzyme A thioesterase 1 (Homo sapiens) (UniProt Q86TX2); assay: Inhibition of ACOT1 binding to FP-biotin in [12C][14N]-lysine, arginine and [13C6][15N2]-lysine, arginine labeled HEK293T cells at 20 uM after 1 hr by isotopic activity-based protein profiling-MudPIT assay; assay type: cell-based; conditions: HEK-293T; method in brief: as §2
[15] = molecular target: T1, Protein phosphatase methylesterase 1 (Homo sapiens); conditions: HEK-293T, 20 uM
[16] = molecular target: T1, Protein phosphatase methylesterase 1 (Homo sapiens); conditions: HEK-293T, 20 uM; remark: listed apart in the source
[17] = molecular target: T1, Protein phosphatase methylesterase 1 (Homo sapiens); conditions: HEK-293T, 50 uM

Chain of Retinoid-inducible serine carboxypeptidase (Homo sapiens) (Q9HB40 whole entry): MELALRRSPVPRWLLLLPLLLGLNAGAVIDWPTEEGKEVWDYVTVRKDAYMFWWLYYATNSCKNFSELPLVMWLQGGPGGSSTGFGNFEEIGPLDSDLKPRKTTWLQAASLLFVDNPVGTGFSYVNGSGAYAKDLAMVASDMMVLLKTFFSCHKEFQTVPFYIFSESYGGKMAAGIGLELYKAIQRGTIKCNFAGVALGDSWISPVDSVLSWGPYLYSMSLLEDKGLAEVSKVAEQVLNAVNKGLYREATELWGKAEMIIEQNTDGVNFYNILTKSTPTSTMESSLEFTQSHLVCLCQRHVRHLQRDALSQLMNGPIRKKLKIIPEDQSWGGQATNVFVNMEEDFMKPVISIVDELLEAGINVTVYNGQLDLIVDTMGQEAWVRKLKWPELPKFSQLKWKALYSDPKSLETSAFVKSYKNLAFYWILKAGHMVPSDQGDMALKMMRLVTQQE
Chain of Lysosomal Pro-X carboxypeptidase (Homo sapiens) (P42785 whole entry): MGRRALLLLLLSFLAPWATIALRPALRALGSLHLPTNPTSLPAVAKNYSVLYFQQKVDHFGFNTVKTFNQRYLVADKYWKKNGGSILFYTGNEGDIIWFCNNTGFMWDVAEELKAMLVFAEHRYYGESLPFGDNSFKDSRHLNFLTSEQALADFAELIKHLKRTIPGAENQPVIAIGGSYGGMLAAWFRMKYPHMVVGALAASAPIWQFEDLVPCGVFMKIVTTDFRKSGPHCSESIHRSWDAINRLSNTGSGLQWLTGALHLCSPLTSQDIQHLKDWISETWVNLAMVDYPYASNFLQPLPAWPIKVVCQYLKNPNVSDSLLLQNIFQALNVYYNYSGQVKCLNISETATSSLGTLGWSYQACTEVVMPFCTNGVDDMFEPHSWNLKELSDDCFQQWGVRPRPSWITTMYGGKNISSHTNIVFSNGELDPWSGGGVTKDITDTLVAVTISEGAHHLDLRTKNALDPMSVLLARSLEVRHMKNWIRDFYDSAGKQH
Chain of Prolyl endopeptidase (Homo sapiens) (P48147 whole entry): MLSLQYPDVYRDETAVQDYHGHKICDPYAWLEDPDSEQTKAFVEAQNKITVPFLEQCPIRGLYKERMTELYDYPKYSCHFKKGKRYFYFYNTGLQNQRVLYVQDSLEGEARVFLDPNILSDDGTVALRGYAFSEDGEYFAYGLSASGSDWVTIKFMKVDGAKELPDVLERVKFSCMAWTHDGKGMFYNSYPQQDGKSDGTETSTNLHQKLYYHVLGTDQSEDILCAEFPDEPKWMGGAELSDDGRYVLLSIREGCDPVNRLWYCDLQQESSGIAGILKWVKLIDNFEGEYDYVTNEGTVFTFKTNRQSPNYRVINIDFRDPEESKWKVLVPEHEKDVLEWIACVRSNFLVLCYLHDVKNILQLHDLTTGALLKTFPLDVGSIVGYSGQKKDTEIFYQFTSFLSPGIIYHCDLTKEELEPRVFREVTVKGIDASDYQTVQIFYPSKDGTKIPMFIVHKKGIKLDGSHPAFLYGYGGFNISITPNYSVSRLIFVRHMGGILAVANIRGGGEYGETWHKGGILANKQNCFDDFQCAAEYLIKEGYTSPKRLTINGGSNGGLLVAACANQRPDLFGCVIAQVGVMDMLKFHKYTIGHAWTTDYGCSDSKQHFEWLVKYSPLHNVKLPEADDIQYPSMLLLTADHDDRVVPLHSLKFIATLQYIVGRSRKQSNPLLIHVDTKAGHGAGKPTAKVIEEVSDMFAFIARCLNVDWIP
Chain of Phosphatidylserine lipase ABHD16A (Homo sapiens) (O95870 whole entry): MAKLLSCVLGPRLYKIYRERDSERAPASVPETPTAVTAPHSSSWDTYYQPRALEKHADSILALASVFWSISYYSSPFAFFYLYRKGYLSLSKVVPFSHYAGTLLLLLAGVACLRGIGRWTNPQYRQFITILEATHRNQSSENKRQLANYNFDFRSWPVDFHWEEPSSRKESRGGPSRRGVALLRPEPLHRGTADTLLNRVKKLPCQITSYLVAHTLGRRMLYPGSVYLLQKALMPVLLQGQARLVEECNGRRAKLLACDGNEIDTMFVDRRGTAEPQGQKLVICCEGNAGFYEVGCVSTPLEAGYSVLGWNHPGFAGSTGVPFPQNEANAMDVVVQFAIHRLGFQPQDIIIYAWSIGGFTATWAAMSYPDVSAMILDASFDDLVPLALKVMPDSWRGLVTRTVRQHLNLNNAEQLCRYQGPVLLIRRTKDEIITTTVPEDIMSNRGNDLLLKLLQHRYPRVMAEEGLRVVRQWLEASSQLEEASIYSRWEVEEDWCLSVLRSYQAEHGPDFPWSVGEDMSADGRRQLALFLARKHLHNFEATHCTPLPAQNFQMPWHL
Chain of Lysosomal protective protein (Homo sapiens) (P10619 29-326 limits assumed): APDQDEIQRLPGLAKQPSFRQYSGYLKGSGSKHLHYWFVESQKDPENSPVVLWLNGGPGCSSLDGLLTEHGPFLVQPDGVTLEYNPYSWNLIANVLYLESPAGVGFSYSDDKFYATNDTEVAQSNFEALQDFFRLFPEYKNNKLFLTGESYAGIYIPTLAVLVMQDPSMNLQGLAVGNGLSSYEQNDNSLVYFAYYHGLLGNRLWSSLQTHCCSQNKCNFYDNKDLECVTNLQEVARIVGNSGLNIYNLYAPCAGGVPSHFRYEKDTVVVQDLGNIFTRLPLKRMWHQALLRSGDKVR
Chain of Lysosomal protective protein (Homo sapiens) (P10619 327-480 limits assumed): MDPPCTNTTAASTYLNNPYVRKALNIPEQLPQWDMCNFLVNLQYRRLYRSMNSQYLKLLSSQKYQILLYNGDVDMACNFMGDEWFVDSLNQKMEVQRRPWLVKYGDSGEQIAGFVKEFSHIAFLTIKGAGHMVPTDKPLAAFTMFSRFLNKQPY
Chain of Platelet-activating factor acetylhydrolase IB subunit alpha1 (Homo sapiens) (Q15102 whole entry): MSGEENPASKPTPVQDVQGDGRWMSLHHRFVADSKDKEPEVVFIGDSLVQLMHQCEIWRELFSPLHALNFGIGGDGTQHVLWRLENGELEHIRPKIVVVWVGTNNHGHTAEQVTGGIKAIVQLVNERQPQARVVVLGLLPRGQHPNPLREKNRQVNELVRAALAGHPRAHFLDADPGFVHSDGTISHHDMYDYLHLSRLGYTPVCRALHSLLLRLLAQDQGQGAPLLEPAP
Chain of Calcium-independent phospholipase A2-gamma (Homo sapiens) (Q9NP80 whole entry): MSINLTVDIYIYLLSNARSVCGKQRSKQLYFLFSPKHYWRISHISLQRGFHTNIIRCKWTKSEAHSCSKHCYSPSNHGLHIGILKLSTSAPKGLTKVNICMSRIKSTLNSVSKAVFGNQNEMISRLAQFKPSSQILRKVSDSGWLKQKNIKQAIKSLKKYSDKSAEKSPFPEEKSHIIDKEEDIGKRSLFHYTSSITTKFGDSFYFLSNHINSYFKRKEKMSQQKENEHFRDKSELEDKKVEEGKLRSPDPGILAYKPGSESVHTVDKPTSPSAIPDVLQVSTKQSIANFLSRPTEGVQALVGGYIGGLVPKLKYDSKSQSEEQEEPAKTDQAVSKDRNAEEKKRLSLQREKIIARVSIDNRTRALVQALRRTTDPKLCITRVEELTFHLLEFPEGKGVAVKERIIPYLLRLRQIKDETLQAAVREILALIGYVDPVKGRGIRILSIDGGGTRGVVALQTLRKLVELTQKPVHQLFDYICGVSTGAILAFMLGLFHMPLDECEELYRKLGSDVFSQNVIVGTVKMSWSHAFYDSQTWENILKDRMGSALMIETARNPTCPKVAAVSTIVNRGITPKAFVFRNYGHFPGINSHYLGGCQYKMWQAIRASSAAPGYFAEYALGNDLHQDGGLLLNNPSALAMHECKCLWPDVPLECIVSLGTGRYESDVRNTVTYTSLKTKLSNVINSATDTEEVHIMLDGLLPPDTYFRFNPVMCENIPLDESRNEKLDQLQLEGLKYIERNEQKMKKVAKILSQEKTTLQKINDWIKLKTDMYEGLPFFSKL
Chain of Platelet-activating factor acetylhydrolase IB subunit alpha2 (Homo sapiens) (P68402 whole entry): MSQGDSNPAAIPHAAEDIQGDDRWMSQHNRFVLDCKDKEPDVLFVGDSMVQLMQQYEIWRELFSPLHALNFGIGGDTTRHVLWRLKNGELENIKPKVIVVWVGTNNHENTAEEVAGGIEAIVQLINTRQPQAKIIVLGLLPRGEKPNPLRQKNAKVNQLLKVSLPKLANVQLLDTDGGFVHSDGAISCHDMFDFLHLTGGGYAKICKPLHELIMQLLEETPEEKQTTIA
Chain of Acyl-protein thioesterase 1 (Homo sapiens) (O75608 whole entry): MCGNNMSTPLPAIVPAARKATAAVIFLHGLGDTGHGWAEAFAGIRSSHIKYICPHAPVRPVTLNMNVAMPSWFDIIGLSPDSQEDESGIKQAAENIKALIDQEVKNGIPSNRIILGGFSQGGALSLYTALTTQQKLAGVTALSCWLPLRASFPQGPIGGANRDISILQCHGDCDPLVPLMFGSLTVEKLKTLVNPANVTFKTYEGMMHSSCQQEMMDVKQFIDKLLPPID
Chain of Acyl-coenzyme A thioesterase 1 (Homo sapiens) (Q86TX2 whole entry): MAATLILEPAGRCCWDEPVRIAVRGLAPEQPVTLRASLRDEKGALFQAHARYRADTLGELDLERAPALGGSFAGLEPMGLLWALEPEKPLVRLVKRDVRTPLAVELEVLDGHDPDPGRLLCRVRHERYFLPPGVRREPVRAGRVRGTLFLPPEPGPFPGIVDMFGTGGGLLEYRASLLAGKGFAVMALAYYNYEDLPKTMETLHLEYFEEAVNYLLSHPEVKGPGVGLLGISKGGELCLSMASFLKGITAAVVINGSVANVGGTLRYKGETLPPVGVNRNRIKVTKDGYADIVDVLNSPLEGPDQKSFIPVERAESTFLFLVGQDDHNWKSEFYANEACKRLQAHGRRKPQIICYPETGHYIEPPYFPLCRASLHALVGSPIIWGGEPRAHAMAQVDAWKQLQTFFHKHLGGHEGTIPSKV

**Q.** Which inhibition [1] does the source give for N#C/C(=C\c1cccn1S(=O)(=O)c1cccc([N+](=O)[O-])c1)S(=O)(=O)c1ccc(F)cc1 here?
**A.** Active

**Q.** And the inhibition [2]?
**A.** 80%

**Q.** And the Activity [3]?
**A.** inactive

**Q.** What about the inhibition [4] of the same compound?
**A.** inactive

**Q.** And the inhibition [5]?
**A.** inactive

**Q.** What about the inhibition [6] of the same compound?
**A.** inactive

**Q.** What about the inhibition [7] of the same compound?
**A.** inactive

**Q.** And the inhibition [8]?
**A.** inactive

**Q.** What about the inhibition [9] of the same compound?
**A.** inactive

**Q.** What about the inhibition [10] of the same compound?
**A.** inactive

**Q.** What about the inhibition [11] of the same compound?
**A.** inactive

**Q.** What about the inhibition [12] of the same compound?
**A.** inactive

**Q.** And the inhibition [13]?
**A.** inactive

**Q.** What about the inhibition [14] of the same compound?
**A.** inactive

**Q.** What about the inhibition [15] of the same compound?
**A.** Active

**Q.** What about the inhibition [16] of the same compound?
**A.** Active

**Q.** What about the inhibition [17] of the same compound?
**A.** Active
